Data reported in ChEMBL document CHEMBL1131173, “Alkoxypsoralens, novel nonpeptide blockers of Shaker-type K+ channels: synthesis and photoreactivity” (J Med Chem, 1998).

Assays:
[1] = target: T1, Potassium voltage-gated channel subfamily A member 1 (Homo sapiens, UniProt Q09470); test: K+ channel blocking activity as blockade at 25 uM in Xenopus laevis Ranvier nodes; assay type: functional
How it was run: (§1)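 On the Ranvier node, compound was tested at 25 µM. Steady-state K+ current block (BK) was normalized to currents in normal bathing medium. Peak Na+ current block was measured at 70 mV pulse amplitude and normalized the same way. Selectivity S = BK/BNa.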

[2] = target: T1, Potassium voltage-gated channel subfamily A member 1; test: Selectivity of K+ current blockade given by Bk/BNa in Xenopus laevis; assay type: functional; how it was run: as §1
[3] = compound was tested for production of singlet oxygen, measured as decrease in absorbance of N,N-dimethyl-p-nitrosoaniline (RNO) at 440 nm after 5 hr of UV-A irradiation; assay type: ADME; details: 10 µM
How it was run: (§2)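 Singlet oxygen generation by compound at 10 µM in O2-saturated solution, read as RNO bleaching. Absorbance decrease was measured at 440 nm after 5 h of UV-A irradiation (4.5 mW/cm2, incident dose 81 J/cm2).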

[4] = test system: Artemia salina; test: Photoinduced dose modification against nauplii of Artemia salina; assay type: functional
How it was run: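 Artemia salina nauplii were collected 48 h after hatching, ten per vial in 3 mL seawater, with compound from 100 nM upward; methanol was the vehicle. Vials were incubated at 25 °C under daylight or with added UV-A (1.3 mW/cm2, incident dose 112 J/cm2). Dead nauplii were counted at 24 h to give LC50. Assays were run in triplicate.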

[5] = test system: Nucleic Acid; test: Photobinding to Poly(dA-dT)-Poly(dA-dT)-DNA after UV-A irradiation; assay type: nucleic-acid assay
How it was run: (§3)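 Poly(dA-dT)-poly(dA-dT) at 10 µM in 0.1 M MOPS, pH 7.0, with compound at a 1:1 compound:DNA ratio. Samples were kept 30 min in the dark or irradiated 30 min at 365 nm (4.5 mW/cm2, 8.1 J/cm2). Melting profiles gave ΔTm = Tm(DNA+drug) − Tm(DNA), as the mean of three determinations.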

[6] = test system: Nucleic Acid; test: Photobinding to Poly(dA-dT)-Poly(dA-dT)-DNA in dark, determined by the shift of thermal transition temperature; assay type: nucleic-acid assay; how it was run: as §3
[7] = (§4) Compound was tested for in vitro phototoxicity against nauplii of Artemia salina after UV-irradiation
How it was run: (§5)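 Artemia salina nauplii were hatched for 48 h, and ten per vial were placed in 3 mL seawater containing compound from 100 nM upward in methanol. Incubation was at 25 °C either under daylight or under added UV-A (1.3 mW/cm2, incident dose 112 J/cm2). Dead nauplii were counted at 24 h to give LC50. Run in triplicate.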

[8] = (§6) Compound was tested for in vitro phototoxicity against nauplii of Artemia salina in daylight; how it was run: as §5
[9] = Compound was tested for production of singlet oxygen, measured as decrease in absorbance of N,N-dimethyl-p-nitrosoaniline (RNO) at 440 nm after 5 hr of UV-A irradiation; assay type: ADME; details: 10 µM; how it was run: as §2
[10] = target: T2, Voltage-gated potassium channel KCNC1 (Homo sapiens, UniProt P48547); test: Blockade of peak K+ currents against Kv3.1 gene; assay type: functional
T2 sequence (P48547 whole entry): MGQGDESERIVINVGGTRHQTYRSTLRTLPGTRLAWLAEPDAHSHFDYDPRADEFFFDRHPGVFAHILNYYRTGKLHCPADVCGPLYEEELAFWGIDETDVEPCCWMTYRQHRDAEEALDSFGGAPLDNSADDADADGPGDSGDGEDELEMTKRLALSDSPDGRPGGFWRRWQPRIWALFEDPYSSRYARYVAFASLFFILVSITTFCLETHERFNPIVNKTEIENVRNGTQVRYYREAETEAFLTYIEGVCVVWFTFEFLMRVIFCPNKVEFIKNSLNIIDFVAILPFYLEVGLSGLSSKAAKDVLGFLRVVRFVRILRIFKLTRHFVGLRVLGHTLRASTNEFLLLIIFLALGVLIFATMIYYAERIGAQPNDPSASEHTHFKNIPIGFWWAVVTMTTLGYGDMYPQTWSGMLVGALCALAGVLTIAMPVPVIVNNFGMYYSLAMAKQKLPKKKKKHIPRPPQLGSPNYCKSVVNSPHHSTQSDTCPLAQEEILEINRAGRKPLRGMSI
How it was run: (§7)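 Channels expressed in mammalian cells and recorded by whole-cell patch clamp. Each compound was applied at several concentrations, and the apparent dissociation constant Kd was calculated for block of peak K+ current.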

[11] = target: Potassium voltage-gated channel subfamily A member 3 (Mus musculus, UniProt P16390); test: Blockade of peak Kv1.3 potassium currents; assay type: functional; how it was run: as §7
[12] = target: T1, Potassium voltage-gated channel subfamily A member 1; test: Blockade of peak K+ currents against Kv1.1 gene; assay type: functional; how it was run: as §7
[13] = target: Potassium voltage-gated channel subfamily A member 2 (Homo sapiens, UniProt P16389); test: Blockade of peak K+ currents against Kv1.2 gene; assay type: functional; how it was run: as §7
[14] = target: Potassium voltage-gated channel subfamily A member 5 (Homo sapiens, UniProt P22460); test: Blockade of peak K+ currents against Kv1.5 gene; assay type: functional
How it was run: (§8)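 Whole-cell patch-clamp recording of cloned channels expressed in mammalian cells. Each compound was tested at several concentrations, and an apparent Kd for block of peak K+ current was calculated.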

[15] = target: Potassium voltage-gated channel subfamily A member 6 (Homo sapiens, UniProt P17658); test: Blockade of peak K+ currents against Kv1.6 gene; assay type: functional; how it was run: as §8
[16] = Compound was tested for production of single oxygen, measured as decrease in absorbance of N,N-dimethyl-p-nitrosoaniline (RNO) at 440 nm after 5 hr of UV-A irradiation; assay type: ADME; details: 10 µM
How it was run: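 Singlet oxygen from compound at 10 µM was measured in O2-saturated solution by bleaching of N,N-dimethyl-p-nitrosoaniline. The read-out was the fall in absorbance at 440 nm after 5 h of UV-A (4.5 mW/cm2, incident dose 81 J/cm2).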

[17] = test system: Artemia salina; test: as §4; assay type: functional; details: light or radiation study; how it was run: as §5
[18] = test system: Artemia salina; test: as §6; assay type: functional; details: light or radiation study; how it was run: as §5

T1 sequence (Q09470 whole entry): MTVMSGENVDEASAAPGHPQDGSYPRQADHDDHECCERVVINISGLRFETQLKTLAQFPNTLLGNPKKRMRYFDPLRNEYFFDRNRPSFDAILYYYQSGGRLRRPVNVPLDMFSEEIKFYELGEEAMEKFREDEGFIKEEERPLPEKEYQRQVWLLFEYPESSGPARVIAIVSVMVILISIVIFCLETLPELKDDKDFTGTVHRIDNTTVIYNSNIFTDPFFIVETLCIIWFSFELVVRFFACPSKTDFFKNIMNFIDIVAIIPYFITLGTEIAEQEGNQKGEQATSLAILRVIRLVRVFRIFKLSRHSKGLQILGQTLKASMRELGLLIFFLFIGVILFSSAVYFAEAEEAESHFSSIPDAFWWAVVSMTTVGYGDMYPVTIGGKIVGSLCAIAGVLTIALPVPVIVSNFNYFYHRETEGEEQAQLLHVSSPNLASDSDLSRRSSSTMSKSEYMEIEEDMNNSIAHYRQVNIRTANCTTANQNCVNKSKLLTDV
Sequence of Potassium voltage-gated channel subfamily A member 2 (P16389 whole entry): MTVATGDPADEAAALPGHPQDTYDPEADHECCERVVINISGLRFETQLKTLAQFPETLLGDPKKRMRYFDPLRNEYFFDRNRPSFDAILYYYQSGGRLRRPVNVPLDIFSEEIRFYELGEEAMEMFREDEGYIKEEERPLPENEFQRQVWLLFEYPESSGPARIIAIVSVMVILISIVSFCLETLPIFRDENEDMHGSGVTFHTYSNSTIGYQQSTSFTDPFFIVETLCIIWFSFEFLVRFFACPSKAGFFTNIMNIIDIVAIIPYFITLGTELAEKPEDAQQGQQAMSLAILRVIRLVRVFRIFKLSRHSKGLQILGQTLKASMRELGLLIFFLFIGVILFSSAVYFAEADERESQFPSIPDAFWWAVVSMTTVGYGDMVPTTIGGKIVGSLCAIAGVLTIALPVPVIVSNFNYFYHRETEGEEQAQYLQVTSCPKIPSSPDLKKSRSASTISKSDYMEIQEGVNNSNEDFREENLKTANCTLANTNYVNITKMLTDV
Sequence of Potassium voltage-gated channel subfamily A member 3 (P16390 whole entry): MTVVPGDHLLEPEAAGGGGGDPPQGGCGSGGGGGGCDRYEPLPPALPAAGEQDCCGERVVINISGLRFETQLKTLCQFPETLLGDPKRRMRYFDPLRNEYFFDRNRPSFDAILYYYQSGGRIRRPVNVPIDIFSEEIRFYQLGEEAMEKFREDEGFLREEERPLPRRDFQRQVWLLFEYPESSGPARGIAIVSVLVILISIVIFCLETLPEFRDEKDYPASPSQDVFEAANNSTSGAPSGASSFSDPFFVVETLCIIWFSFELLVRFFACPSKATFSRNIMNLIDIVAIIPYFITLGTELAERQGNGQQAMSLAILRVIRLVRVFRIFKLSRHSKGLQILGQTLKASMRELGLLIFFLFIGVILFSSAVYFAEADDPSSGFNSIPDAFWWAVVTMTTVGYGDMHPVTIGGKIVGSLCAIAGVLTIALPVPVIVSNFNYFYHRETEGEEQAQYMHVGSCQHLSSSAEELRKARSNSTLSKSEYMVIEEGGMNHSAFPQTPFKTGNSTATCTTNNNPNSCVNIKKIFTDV
Sequence of Potassium voltage-gated channel subfamily A member 5 (P22460 whole entry): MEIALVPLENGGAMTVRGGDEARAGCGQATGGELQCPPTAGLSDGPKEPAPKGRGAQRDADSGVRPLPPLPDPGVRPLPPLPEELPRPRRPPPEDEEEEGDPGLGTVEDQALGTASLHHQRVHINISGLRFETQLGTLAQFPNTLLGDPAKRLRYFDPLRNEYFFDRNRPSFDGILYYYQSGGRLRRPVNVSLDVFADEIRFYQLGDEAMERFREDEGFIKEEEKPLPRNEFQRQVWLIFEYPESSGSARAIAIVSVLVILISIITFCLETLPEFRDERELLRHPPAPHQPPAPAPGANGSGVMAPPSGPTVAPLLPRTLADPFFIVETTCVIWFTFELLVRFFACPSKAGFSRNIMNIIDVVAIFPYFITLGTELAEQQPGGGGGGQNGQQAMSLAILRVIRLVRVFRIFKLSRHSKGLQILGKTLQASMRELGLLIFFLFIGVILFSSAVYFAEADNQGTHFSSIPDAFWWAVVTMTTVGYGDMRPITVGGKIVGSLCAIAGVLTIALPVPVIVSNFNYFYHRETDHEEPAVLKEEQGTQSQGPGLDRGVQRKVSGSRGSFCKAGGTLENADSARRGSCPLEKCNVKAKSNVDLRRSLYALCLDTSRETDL
Sequence of Potassium voltage-gated channel subfamily A member 6 (P17658 whole entry): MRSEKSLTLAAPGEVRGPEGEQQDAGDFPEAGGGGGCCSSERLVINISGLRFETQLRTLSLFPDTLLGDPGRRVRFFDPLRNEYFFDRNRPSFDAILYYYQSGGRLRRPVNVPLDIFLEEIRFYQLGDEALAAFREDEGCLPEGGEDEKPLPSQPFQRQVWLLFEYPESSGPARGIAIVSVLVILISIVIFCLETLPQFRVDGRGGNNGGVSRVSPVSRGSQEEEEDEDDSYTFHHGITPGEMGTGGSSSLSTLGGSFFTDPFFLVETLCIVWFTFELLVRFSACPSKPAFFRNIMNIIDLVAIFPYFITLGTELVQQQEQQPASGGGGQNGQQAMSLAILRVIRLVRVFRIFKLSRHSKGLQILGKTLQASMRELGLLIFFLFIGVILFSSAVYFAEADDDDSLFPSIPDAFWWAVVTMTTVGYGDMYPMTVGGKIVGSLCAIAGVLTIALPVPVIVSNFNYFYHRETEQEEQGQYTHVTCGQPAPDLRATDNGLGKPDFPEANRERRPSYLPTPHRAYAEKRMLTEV

SMILES	BK [1] [%]	Selectivity [2]	Dose modification [4]	ΔTm [5] [°C]	ΔTm [6] [°C]	LC50 [7] [µM]	LC50 [8] [µM]	also measured
CC[N+](CC)(CC)Cc1c2ccoc2c(OC)c2oc(=O)ccc12	20	7	–	–	–	–	–	–
COCc1c(C)oc2c(C)c3oc(=O)cc(C)c3cc12	31	11	>5	> 20	0.5	20	> 100	O2 production [3]: 50%
CCOc1cc(OCC)c2c(COC)cc(=O)oc2c1	35	1.8	–	–	–	–	–	–
CC[N+](CC)(CC)Cc1c(C)oc2c(C)c3oc(=O)cc(C)c3cc12.[Cl-]	27	5	–	16	7	–	–	O2 production [3]: 66%
CCOc1c2ccoc2c(OCC)c2oc(=O)ccc12	75	14	–	0.5	0.5	> 100	> 100	O2 production [9]: -4%; Kd [10]: 178 µM; Kd [11]: 28 µM; Kd [12]: 167 µM; Kd [13]: 23 µM
COc1c2occc2c(COC(C)C)c2ccc(=O)oc12	10	3	–	–	–	–	–	–
CCOCc1c2ccoc2c(OC)c2oc(=O)ccc12	16	2	–	1.5	2	–	–	O2 production [3]: 7%
COc1c2ccoc2cc2oc(=O)ccc12 [BERGAPTEN]	52	14	>40	13	0.5	2.5	> 100	Kd [14]: 177 µM; Kd [15]: 187 µM; Kd [10]: 111 µM; Kd [11]: 101 µM; Kd [12]: > 200 µM; Kd [13]: 41 µM; O2 production [16]: 5%
COc1c2occc2cc2ccc(=O)oc12 [METHOXSALEN]	5	4	>40	10	1	2.2	> 100	O2 production [9]: 9%
Cc1coc2cc3oc(=O)ccc3cc12	63	15	>200	9	1	0.5	> 100	O2 production [9]: 71%
COCc1c2occc2c(OC)c2ccc(=O)oc12	35	26	–	1	1	> 100	> 100	O2 production [3]: 4%; Kd [11]: 28 µM
Cc1cc(=O)oc2cc3c(cc12)C(C)CO3 (centres undefined)	45	22	>4	–	–	–	–	LC50 [17]: 25 µM; LC50 [18]: > 100 µM
CCOc1cc(OCC)c2ccc(=O)oc2c1	40	0.7	–	–	–	–	–	–
Cc1coc2cc3oc(=O)cc(CO)c3cc12	11	4	–	–	–	–	–	–
COCc1cc(=O)oc2cc3occ(C)c3cc12	52	17	>40	> 20	0.5	2.5	> 100	O2 production [9]: 43%; Kd [10]: 213 µM; Kd [11]: 90 µM; Kd [12]: 56 µM; Kd [13]: 18 µM
COCc1c2ccoc2c(OC)c2oc(=O)ccc12	14	3	–	–	–	–	–	LC50 [17]: > 100 µM; LC50 [18]: > 100 µM
C=CCOCc1c2ccoc2c(OC)c2oc(=O)ccc12	24	6	–	–	–	–	–	–
O=c1ccc2cc3c(-c4ccccc4)coc3cc2o1	68	1.4	–	–	–	–	–	–
COCc1cc(=O)oc2cc3occ(-c4ccccc4)c3cc12	27	2	–	–	–	–	–	–
CC1COc2cc3oc(=O)ccc3cc21 (centres undefined)	23	3	>4	0.5	0.5	25	> 100	O2 production [9]: 100%
Cc1coc2cc3oc(=O)cc(C)c3cc12	25	8	>150	–	–	–	–	LC50 [17]: 0.7 µM; LC50 [18]: > 100 µM
COc1c2c(cc3ccc(=O)oc13)CCO2	4	5	–	–	–	–	–	–
CCOCc1c(C)oc2c(C)c3oc(=O)cc(C)c3cc12	55	6	–	> 20	1	–	–	O2 production [3]: 50%
COc1c2ccoc2c(OC)c2oc(=O)ccc12 [ISOPIMPINELLIN]	–	–	–	1	0.5	> 100	> 100	O2 production [3]: -5%
